GSIS activator = primary screen for activators of insulin secretion dependent on glucose, INS-1E cells, GLuc reporter luminescence; 370,000 compounds, 0.61% hits; INS-1E GLuc reporter insulin secretion, 2-3 h; activation, % at 16.6 µM;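 active = lowest replicate activation of at least 40%, so every replicate reaches that level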;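 also: 0% = median of neutral control wells and 100% = median of IBMX positive control wells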
Cneo AK release = Cryptococcus neoformans lysis via adenylate kinase release; C. neoformans lysis, adenylate kinase release luminescence, 4 h; normalised: neutral wells 0, clomiphene wells 100; lysis activity, % at 15 µM; 360,000 compounds, 0.2% hits;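 active = mean lysis activity across replicates of at least 80%, whatever share of replicates individually reach that level; inactive = mean lysis activity below 80%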
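Signal: Adenylate kinase release luminescence | Assay system: Log-phase Cryptococcus neoformans yeast cells | Input: Cells at 5 × 10^6 per mL | Buffer or medium: Fresh YPD growth medium | Compound: Single dose | Schedule: Static 4 h at 37 °C with compound, 1 h detection | Controls: Clomiphene | Read-out: Luminescence rise reflecting yeast cell lysis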
Rtt109 HAT inh = blocks Candida albicans Rtt109/Vps75 acetyltransferase activity | Q5AAJ8 | 330,000 compounds, 0.16% hits | AID 540336 | inhibition, % at 34.9 µM | purified Rtt109/Vps75, ThioGlo CoA-SH fluorescence, 4 h;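 active = inhibition of at least 50% in every replicate; inconclusive = best replicate reaches 50% inhibition but some replicates fall short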
Target sequence (Q5AAJ8 whole entry, looked up): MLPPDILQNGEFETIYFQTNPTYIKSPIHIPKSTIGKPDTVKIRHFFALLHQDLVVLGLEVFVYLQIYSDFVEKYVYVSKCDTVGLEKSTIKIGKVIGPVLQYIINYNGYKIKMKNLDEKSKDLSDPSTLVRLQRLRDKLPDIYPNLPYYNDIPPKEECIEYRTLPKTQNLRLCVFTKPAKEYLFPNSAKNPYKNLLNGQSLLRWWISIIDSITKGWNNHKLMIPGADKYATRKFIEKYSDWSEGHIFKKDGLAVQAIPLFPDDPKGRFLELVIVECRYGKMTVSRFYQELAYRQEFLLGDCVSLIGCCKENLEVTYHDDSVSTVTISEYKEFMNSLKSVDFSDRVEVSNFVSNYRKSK
miR-122 sensor = blocks miR-122 activity in Huh7 sensor cells | Huh7 miR-122 Renilla luciferase sensor, 48 h; neutral wells = 0, positive control = 100 | activation (reporter increase), % at 12.5 µM | 340,000 compounds, 0.3% hits | AID 602342;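 active = mean replicate activation score at least 90 and every replicate individually at or above 90; inconclusive = only one of the two criteria met; inactive = neither criterion met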;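 also: higher luciferase means less miR-122 activity so hits act as miR-122 inhibitors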
HIV Env fusion = HIV envelope-mediated fusion inhibition | 360,000 compounds, 1.1% hits | HeLa-JRFL Env/CEM21 cell fusion, luciferase | inhibition, % at 12.3 µM;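 active = mean replicate inhibition score of at least 50 and every replicate individually at or above 50; inconclusive = only one of the two criteria met; inactive = mean below 50 and not all replicates reaching 50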;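 also: 0% = plate neutral controls and 100% = maraviroc near 300 nM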
dFosB act-1 = enhances mouse delta FosB homodimer DNA binding | purified delta FosB, TAMRA-CDK5 oligo fluorescence polarization; percent of positive-control signal above neutral wells | activation, % at 25 µM | 340,000 compounds, 0.99% hits;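 active = mean activation above about 17%, with every replicate also reaching it, limit read from the data, passing the limit was not always enough; inconclusive = only one of the two conditions met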
Target sequence (P13346 whole entry, looked up): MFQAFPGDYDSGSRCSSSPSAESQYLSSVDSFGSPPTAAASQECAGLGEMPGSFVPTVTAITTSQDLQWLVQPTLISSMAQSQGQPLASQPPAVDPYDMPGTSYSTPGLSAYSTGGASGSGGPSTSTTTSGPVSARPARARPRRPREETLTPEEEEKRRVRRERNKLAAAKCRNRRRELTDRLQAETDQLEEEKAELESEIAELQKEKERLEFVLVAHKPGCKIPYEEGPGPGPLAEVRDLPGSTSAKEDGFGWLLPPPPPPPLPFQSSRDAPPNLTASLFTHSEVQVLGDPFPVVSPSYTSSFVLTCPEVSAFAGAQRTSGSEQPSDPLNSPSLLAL
dFosB act-2 = activators of mouse delta FosB homodimer DNA binding; AID 588690; activation, % at 24.9 µM; purified delta FosB, TAMRA-CDK5 oligo fluorescence polarization; normalised: neutral wells 0, positive control 100; shares compounds with dFosB act-1; 2,400 tested, under 10 active;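 active = highest replicate activation at or above 34% and every replicate reaching that threshold; inconclusive = meets only one of the two criteria; inactive = meets neither criterion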;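 also: higher polarization means more probe DNA bound by delta FosB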
Numbers without * were called inactive; ? = inconclusive; . = no result shown; [ ] = dose if it differs, or a comment. Shown are actives, neighbours in structure and some others; about 2.4% of the full set was active somewhere.

SMILES	GSIS activator	Cneo AK release	Rtt109 HAT inh	miR-122 sensor	HIV Env fusion	dFosB act-1	dFosB act-2
COc1ccc2c3c([nH]c2c1)[C@@H](CO)N(C(=O)c1ccc(F)cc1)CC31CN(C)C1	-4	.	.	.	.	.	.
CNc1c(NS(=O)(=O)c2ccc(OC)c(Cl)c2)c(=O)oc2ccccc12	5	-1	-8	-5	6	65*	2
Fc1ccc(CN(Cc2ccccc2)C(c2cccs2)c2nnnn2C2CCCCC2)cc1 (configuration not stated)	.	-1	7	38	.	-6	.
CCC(C)NC(=O)Cn1c(=O)n(-c2ccc(OC)cc2)c(=O)c2ccc(C(=O)NCc3ccc(C)cc3)cc21 (configuration not stated)	-7	1	-4	4	-17	33*	5
Cc1cc(C)c(NC(=O)Cn2c(=O)c3cccn3c3ccccc32)c(C)c1	3	1	-4	-3	-1	39*	3
Cc1nc(NC(=O)/C=C/c2ccccc2)sc1C(=O)Nc1ccc(Cl)cc1	.	3	2	-1	-92	31*	0
COc1ccc(/C=N/Nc2nc(Nc3ccccc3)nc(N3CCCC3)n2)cc1	-1	.	2	.	0	47*	1
CC(C)NC(=O)N[C@H]1C=C[C@H](CC(=O)N2CCCCC2)O[C@@H]1CO	0	-1	.	8[16.7 µM]	4[16.7 µM]	.	.
Cc1ccc(CNC(=O)c2ccc(NC(=O)C3=CSCCO3)cc2)cc1	9	14	-5	2	-7	28*	-8
COc1ccc(-c2nc3cc(NC(=O)Cc4ccc(OC)c(OC)c4)ccc3o2)cc1	.	-1	15	-17	63*	56*	4
C[C@H](CO)N1C[C@H](C)[C@@H](CN(C)Cc2ccc(Cl)c(Cl)c2)Oc2ccc(NS(=O)(=O)c3ccccc3)cc2CC1=O	-27	4	.	-3[16.7 µM]	-5[16.7 µM]	.	.
COc1ccc(NC(=O)Cn2nc(C(=O)O)c3ccccc3c2=O)cc1Cl	4	-7	-12	.	8	93*	4
COc1cccc(NC(=O)N(C)C[C@@H]2Oc3ncc(C#Cc4ccncc4)cc3C(=O)N([C@H](C)CO)C[C@H]2C)c1	6	-2	.	-19[16.7 µM]	-9[16.7 µM]	.	.
CCOC(=O)c1c(CSC(=N)N)n(-c2ccccc2)c2cc(Br)c(OC(C)=O)cc12	-21	.	1	.	17	30*	?
NC(=O)c1nsc(C(=O)N(c2cccc(O)c2)C(C(=O)NC2CCCC2)c2ccc(Cl)cc2)c1N (configuration not stated)	17	-2	-4	-3	-1	71*	1
CCN(C(=O)CSc1nc(C)nc2sc(C)c(C)c12)C1CCS(=O)(=O)C1 (configuration not stated)	16	1	0	-1	.	-13	.
C[C@H](CO)N1C[C@H](C)[C@@H](CN(C)C(=O)c2cccc(F)c2)Oc2cc(-c3cccc(F)c3)ccc2S1(=O)=O	-13	3	.	18[16.7 µM]	1[16.7 µM]	.	.
CCNC(=O)Nc1ccc2c(c1)C(=O)N(C)[C@@H]1CC[C@@H](CC(=O)NCc3ccccc3F)O[C@H]1CO2	0	6	.	58[16.7 µM]	13[16.7 µM]	.	.
Cc1ccc(S(=O)(=O)N2CCN(C(=O)C(Cc3ccccc3)NC(=O)c3ccccc3)CC2)cc1 (configuration not stated)	8	1	9	.	.	23*	3
O=C(C[C@H]1CC[C@H](NS(=O)(=O)c2ccccc2)[C@H](CO)O1)N1CCN(c2ccccc2)CC1	4	.	.	.	.	.	.
O=C(c1cnccn1)N1CC(=O)N2[C@H](CO)[C@H](c3ccc(C#CC4CCCCC4)cc3)[C@@H]2C1	-6	.	.	.	.	.	.
CCc1ccc(NC(=O)Cn2c(=O)c3cccn3c3ccccc32)cc1	27	0	-9	4	4	32*	5
COc1ccc(C(=O)OCC(=O)NC2CCCC2)cc1OC	10	-3	5	.	0	-5	.
COc1ccccc1NC(=O)Nc1nc(CC(=O)Nc2ccc(F)cc2)cs1	-31	-1	-1	15	-7	27*	5
C/C=C/c1ccc([C@H]2[C@@H](CO)N(CC3CCCC3)[C@H]2CNC(C)=O)cc1	-9	.	.	.	.	.	.
SMILES	GSIS activator	Cneo AK release	Rtt109 HAT inh	miR-122 sensor	HIV Env fusion	dFosB act-1	dFosB act-2
COc1ccc2c3c([nH]c2c1)[C@H](CO)N(S(C)(=O)=O)CC31CN(C(=O)c2ccncc2)C1	8	.	.	.	.	.	.
O=C(C[C@@H]1CC[C@H]2[C@@H](COC[C@H](O)CN2Cc2cc(F)cc(F)c2)O1)NC1CCC1	1	-4	.	-1[16.7 µM]	.	.	.
COCCNC(=O)C[C@@H]1C[C@H]2c3cc(NC(=O)C4CCOCC4)ccc3O[C@H]2[C@@H](CO)O1	12	1	.	0[16.7 µM]	21[16.7 µM]	.	.
COC(=O)c1ccc(NC(=O)C(=O)c2c[nH]c3ccccc23)cc1	10	0	-20	-2	-17	72*	7
CCN1[C@@H]2c3ccc(-c4ccccc4)c(=O)n3C[C@H]1[C@H](CO)[C@H]2C(=O)Nc1ccccc1	-6	3	.	-2[16.7 µM]	.	.	.
CC(C)NC(=O)Nc1ccc2c(c1)C(=O)N(C)C[C@@H](C)[C@H](CN(C)C)O2	5	.	.	.	.	.	.
CC(C)C[C@H]1CNC(=S)N1CC1CCCN1C[C@H](CC(C)C)N1C[C@H](Cc2ccc(O)cc2)N(CC2CCCCC2)C1=S (some centres not stated)	7	1	7	-8	3	27*	5
NS(=O)(=O)c1ccc(CCNC(=O)c2ccc(Cn3c(=O)[nH]c4ccccc4c3=O)cc2)cc1	24	.	-8	.	18	34*	-10
CCOC(=O)N1CCC(N2C(=O)c3ccccc3C2Nc2cc(OC)c(OC)c(OC)c2)CC1 (configuration not stated)	-8	-2	-2	-6	.	-1	.
COc1ccc(Nc2nc(OC)nc(OC)n2)cc1	2	1	5	0	-176	-1	.
Cc1ccc(NC(=O)c2cc(C)nc3ccccc23)cc1	-2	-1	7	7	-2	-3	.
Nc1c(N(CCC2=CCCCC2)C(=O)Cc2ccc(F)cc2)c(=O)[nH]c(=O)n1Cc1ccccc1	-10	.	-3	.	-2	4	.
CC1CCc2sc(C(=O)N/N=C/c3ccc([N+](=O)[O-])cc3)cc2C1 (configuration not stated)	5	-3	-1	-1	.	17*	-2
COc1ccc(S(=O)(=O)N(C)C[C@@H]2Oc3ccc(NS(=O)(=O)c4cccs4)cc3CC(=O)N([C@H](C)CO)C[C@@H]2C)cc1	1	3	.	0[16.7 µM]	42[16.7 µM]	.	.
O=C(Cc1ccccc1)N1CC(=O)N2[C@H](C1)[C@@H](c1ccc(-c3cccc(F)c3)cc1)[C@@H]2CO	-19	.	.	.	.	.	.
CCC(=O)N1[C@@H]2c3ccc(-c4ccccc4F)c(=O)n3C[C@H]1[C@H](CO)[C@H]2C(=O)NC1CCCC1	1	3	.	1[16.7 µM]	.	.	.
O=C(Nc1cc(S(=O)(=O)Nc2ccccc2Cl)ccc1O)c1cc2c(s1)CCCC2	0	.	-8	21	5	32*	3
CC(C)(C)c1ccc(NC(=S)NCCc2ccccn2)cc1	1	.	-3	.	-3	-2	.

Screens deposited in PubChem by Broad Institute.
